According to PMC7678623 (Angewandte Chemie (International ed. in English), 2019):

Legend:
Type in all cases: cell-based
[1] = test system: wildtype and Crbn−/− Jurkat cells; test: Cell cycle profile by propidium iodide staining of DNA content; conditions: 100 nM, 24h
Procedure, shortened: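 Wildtype and Crbn−/− Jurkat cells were exposed to 100 nM test compound for 24h, alongside a parent CDK4/6 inhibitor and an imide CRBN ligand as comparators. Cells were stained with propidium iodide for DNA content, and cell cycle distribution was read from fluorescence histograms and then quantitated.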

[2] = test system: CDK4/6, IKZF1/3, phosphorylated Rb; test: Immunoblots in Granta-519 cells; conditions: 1 µM, 1d
[3] = test system: CDK4/6; test: Immunoblot for CDK4/6 degradation in Jurkat cells; conditions: WT Jurkat cells, 4h, Figure 3
Procedure, shortened: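 Jurkat cells, which express both CDK4 and CDK6, were treated for 4h with test compound at 1 µM. The test compounds were degraders built on each of three CDK4/6 inhibitor scaffolds. CDK4 and CDK6 protein levels were then assessed by immunoblot.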

[4] = test system: IKZF1/3; test: Immunoblot for IKZF1/3 degradation in Jurkat cells; conditions: 4h, Figure 3
[5] = test system: Molt4 cells; test: Multiplexed MS-based quantitative proteomics; conditions: 250 nM, 5h

CC(=O)c1c(C)c2cnc(Nc3ccc(N4CCNCC4)cn3)nc2n(C2CCCC2)c1=O [palbociclib]
cell cycle effect (G1 arrest) ([1]; Crbn−/− Jurkat cells): induced profound G1 arrest in both cell lines
cell cycle effect (G1 arrest) ([1]; wildtype Jurkat cells): induced profound G1 arrest in both cell lines
levels of phosphorylated Rb (immunoblot) [2]: reduced levels of phosphorylated Rb

CN(C)C(=O)c1cc2cnc(Nc3ccc(N4CCN(CCCCNC(=O)CNc5cccc6c5C(=O)N(C5CCC(=O)NC5=O)C6=O)CC4)cn3)nc2n1C1CCCC1 (centres unmarked) [BSJ-01–187]
CDK4 and CDK6 degradation selectivity (immunoblot) [3]: selectively degraded CDK4
IKZF1/3 degradation (immunoblot) [4]: induced degradation of IKZF1/3

CC(=O)c1c(C)c2cnc(Nc3ccc(N4CCN(CCOCCOCCOCCNC(=O)COc5cccc6c5C(=O)N(C5CCC(=O)NC5=O)C6=O)CC4)cn3)nc2n(C2CCCC2)c1=O (centres unmarked) [BSJ-03–123]
CDK4 and CDK6 degradation selectivity (immunoblot) [3]: selective CDK6 degrader
IKZF1/3 degradation (immunoblot) [4]: none of which induced IKZF1/3 degradation
proteome-wide degradation selectivity [5]: loss of CDK6, but not CDK4 or IKZF1/3

CC(=O)c1c(C)c2cnc(Nc3ccc(N4CCN(CC(=O)NCCOCCOCCOCCNc5cccc6c5C(=O)N(C5CCC(=O)NC5=O)C6=O)CC4)cn3)nc2n(C2CCCC2)c1=O (centres unmarked) [YKL-06–102]
CDK4 and CDK6 degradation selectivity (immunoblot) [3]: induced selective degradation of CDK6
IKZF1/3 degradation (immunoblot) [4]: induced degradation of IKZF1/3

CN(C)C(=O)c1cc2cnc(Nc3ccc(N4CCN(CCCCNC(=O)COc5cccc6c5C(=O)N(C5CCC(=O)NC5=O)C6=O)CC4)cn3)nc2n1C1CCCC1 (centres unmarked) [BSJ-04–132]
CDK4 and CDK6 degradation selectivity (immunoblot) [3]: selective CDK4 degrader
IKZF1/3 degradation (immunoblot) [4]: none of which induced IKZF1/3 degradation
CDK4 abundance change [5]: ~ 1.9 fold change
proteome-wide degradation selectivity [5]: its level was reduced to a greater extent than those of CDK6, IKZF1 and IKZF3

Nc1cccc2c1CN(C1CCC(=O)NC1=O)C2=O (centres unmarked) [lenalidomide]
cell cycle effect (G1 arrest) ([1]; Crbn−/− Jurkat cells): had no effect
cell cycle effect (G1 arrest) ([1]; wildtype Jurkat cells): had no effect

CC(=O)c1c(C)c2cnc(Nc3ccc(N4CCN(CCCCNC(=O)COc5cccc6c5C(=O)N(C5CCC(=O)NC5=O)C6=O)CC4)cn3)nc2n(C2CCCC2)c1=O (centres unmarked) [BSJ-03–204]
CDK4 and CDK6 degradation selectivity (immunoblot) [3]: dual CDK4/6 degrader
IKZF1/3 degradation (immunoblot) [4]: none of which induced IKZF1/3 degradation
proteome-wide degradation selectivity [5]: selective for CDK4/6 degradation
CDK4/6 and IKZF1/3 protein loss (immunoblot) [2]: only resulted in degradation of CDK4/6
